Test results published in ChEMBL document CHEMBL1629531, “Hydroxycoumarin derivatives: novel and potent α-glucosidase inhibitors” (J Med Chem, 2010).
One block for each compound: values may come before it. The source made the active and inactive calls. No cut-off for these calls is given here.

Legend:
[1] = Inhibition of alpha-glucosidase using para-nitrophenyl substrate
[2] = Effect on secondary structure of alpha-glucosidase assessed as beta-sheet content at 0.5 uM at circular dichroism method
Procedure, shortened: (§1)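 Yeast α-glucosidase secondary structure measured by far-UV CD (186-240 nm), protein 0.53-0.66 mg/mL, 0.1 cm quartz cuvette, 5 accumulations per spectrum. Spectra recorded after exposure to inhibitor and compared with enzyme alone. α-helix, β-sheet, β-turn and random fractions estimated by secondary-structure deconvolution.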

[3] = Effect on secondary structure of alpha-glucosidase assessed as alpha-helix content at 0.5 uM bt circular dichroism method; procedure, shortened: as §1
[4] = Effect on secondary structure of alpha-glucosidase assessed as random content at 0.5 uM at circular dichroism method; procedure, shortened: as §1
[5] = Effect on secondary structure of alpha-glucosidase assessed as random content at 0.3 uM at circular dichroism method; procedure, shortened: as §1
[6] = Effect on secondary structure of alpha-glucosidase assessed as beta-turn content at 0.3 uM at circular dichroism method; procedure, shortened: as §1
[7] = Effect on secondary structure of alpha-glucosidase assessed as beta-turn content at 0.5 uM at circular dichroism method; procedure, shortened: as §1
[8] = Slow binding inhibition of alpha-glucosidase compound administered 1 hr at 37 degC before initiation of enzyme reaction using para-nitrophenyl substrate
Procedure, shortened: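 Yeast α-glucosidase preincubated with inhibitor at 37 °C for 1 h before the reaction is started with PNP glycoside substrate.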

[9] = Inhibition of alpha-glucosidase using para-nitrophenyl substrate by dose responsive study
[10] = Effect on secondary structure of alpha-glucosidase assessed as beta-sheet content at 0.3 uM at circular dichroism method; procedure, shortened: as §1
[11] = Inhibition of beta-glucosidase using salicin substrate
Procedure, shortened: (§2)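 β-Glucosidase added to 1 mL mix of inhibitor, 5.0 mM salicin, 0.1 M NaAc-HAc pH 5.0, then reacted 10 min at 40 °C. Stopped with DNS reagent and developed 5 min in boiling water. Reducing sugar read at 540 nm against a glucose standard. Triplicates at five concentrations bracketing an estimated IC50. Maximum inhibition recorded at the top concentration tested (400 or 200 μM).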

[12] = Inhibition of Aspergillus oryzae Beta-galactosidase at 200 uM
Procedure, shortened: (§3)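 β-Galactosidase from Aspergillus oryzae (9.4 unit/mg solid) assayed by a modified literature method. Values are means of ≥3 determinations. NA means <20% inhibition at 400 μM. Maximum inhibition recorded at the top concentration tested (400 or 200 μM).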

[13] = Noncompetitive inhibition of alpha-glucosidase by Lineweaver-Burk plot
Procedure, shortened: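 Yeast α-glucosidase (50 μL, 10 U/mL) preincubated with inhibitor at 37 °C for 1 h, then PNP glycoside substrate added at varying concentrations. Rate of PNP hydrolysis read at several inhibitor concentrations. Mode assigned from Lineweaver-Burk (1/rate vs 1/[substrate]) double-reciprocal plots. Ki taken from Dixon plot and averaged over the inhibitor concentrations.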

[14] = Inhibition of alpha-glucosidase compound administered simultaneously with para-nitrophenyl substrate
Procedure, shortened: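 Yeast α-glucosidase assay with PNP glycoside substrate, inhibitor and substrate added together with no preincubation.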

[15] = Inhibition of beta-glucosidase at 200 uM using salicin substrate; procedure, shortened: as §2
[16] = Inhibition of Aspergillus oryzae Beta-galactosidase; procedure, shortened: as §3
[17] = Effect on secondary structure of alpha-glucosidase assessed as alpha-helix content at 0.3 uM at circular dichroism method; procedure, shortened: as §1
[18] = Inhibition of alpha-glucosidase at 200 uM using para-nitrophenyl substrate
[19] = Inhibition of Aspergillus oryzae Beta-galactosidase at 400 uM; procedure, shortened: as §3
[20] = Inhibition of beta-glucosidase at 400 uM using salicin substrate; procedure, shortened: as §2

Structure (SMILES): Cc1cc(=O)oc2cc(O)c(O)cc12 [4-METHYLESCULETIN]
IC50 [1]: 94.2 µM

Structure (SMILES): COc1ccc2c(OC)cc(=O)oc2c1C
inhibition [18]: < 20%

Structure (SMILES): O=c1ccc2cc(O)ccc2o1
inhibition [18]: < 20%

Structure (SMILES): O=c1ccc2cc(O)c(O)cc2o1
inhibition [18]: < 20%

Structure (SMILES): Cc1cc(=O)oc2c(O)c(O)ccc12 [4-METHYLDAPHNETIN]
IC50 [1]: 52.7 µM

Structure (SMILES): Cc1cc(=O)oc2cc(O)cc(O)c12 [5,7-DIHYDROXY-4-METHYLCOUMARIN]
inhibition [19]: 53.9% | IC50 [1]: 64.6 µM | IC50 ([11]; read-out: IC50): 45.4 µM | IC50 ([16]; read-out: IC50): > 200 µM

Structure (SMILES): COc1ccc2c(OC)cc(=O)oc2c1
IC50 [1]: > 100 µM

Structure (SMILES): Cc1ccc2oc(=O)cc(O)c2c1
inhibition [18]: < 20%

Structure (SMILES): COc1ccc2c(O)cc(=O)oc2c1
IC50 [1]: 96.1 µM

Structure (SMILES): Cc1cc(=O)oc2cc(O)ccc12 [HYMECROMONE]
IC50 [1]: 56.2 µM

Second part, the compound after the results:

Activity [2]: 30% | Activity [3]: 32.7% | Activity [4]: 28.1% | Activity [5]: 29.4% | Activity [6]: 13.4% | Activity [7]: 9.2% | inhibition [8]: Active | inhibition [9]: Dose-dependent effect | Activity [10]: 23.8% | IC50 [1]: 0.86 µM | IC50 ([11]; read-out: IC50): > 200 µM | inhibition [12]: 2% | Ki [13]: 0.587 µM | IC50 [14]: 88.4 µM | inhibition [15]: 23% | IC50 ([16]; read-out: IC50): > 200 µM | Activity [17]: 33.4%
Structure (SMILES): O=c1oc2cc(O)ccc2c(O)c1-c1c(O)ccc(O)c1-c1c(O)c2ccc(O)cc2oc1=O

IC50 [1]: 12.4 µM
Structure (SMILES): O=c1c(-c2ccc(O)cc2)coc2cc(O)cc(O)c12 [GENISTEIN]

Activity [2]: 7.4% | Activity [3]: 37.1% | Activity [4]: 34.1% | Activity [5]: 29.4% | Activity [6]: 18% | Activity [7]: 21.4% | inhibition [19]: 0% | Activity [10]: 5.3% | IC50 [1]: 38.9 µM | IC50 ([11]; read-out: IC50): > 400 µM | inhibition [20]: 36.7% | IC50 [16]: Not Active | Activity [17]: 47.1%
Structure (SMILES): O=c1cc(O)c2ccc(O)cc2o1

IC50 [1]: 35.5 µM
Structure (SMILES): OC[C@H]1NC[C@H](O)[C@@H](O)[C@@H]1O [DUVOGLUSTAT]

inhibition [19]: 0% | IC50 [1]: 50.5 µM | IC50 ([11]; read-out: IC50): 87.6 µM | IC50 [16]: Not Active
Structure (SMILES): Cc1c(O)ccc2c(O)cc(=O)oc12

inhibition [19]: 0% | IC50 [1]: 35.3 µM | IC50 [11]: Not Active | IC50 [16]: Not Active
Structure (SMILES): O=c1oc2ccccc2cc1O [3-HYDROXYCOUMARIN]
